Converted amounts (≈) assume the structure as drawn. The source made the active and inactive calls. The rule behind the calls is not given here.
Tests used:
Bacillus subtilis [1] = assay: Antibiofilm activity against Bacillus subtilis MTCC 121 after 24 hrs by crystal violet staining based assay; type: functional, organism-based; details: MTCC 121, 24 h
Method in brief: (§1)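 Biofilm inhibition tested for amine esters and esterquats. IC50 values (µg/mL) are the mean of three determinations, with ciprofloxacin as reference.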

Staphylococcus aureus [2] = assay: Bactericidal activity against Staphylococcus aureus MLS16 MTCC 2940 after 24 hrs by serial dilution method; type: functional; details: MLS16 MTCC 2940, 24 h
Bacillus subtilis [3] = assay: Antimicrobial activity against Bacillus subtilis MTCC 121 assessed as growth inhibition after 24 hrs by agar well diffusion method; type: functional; details: MTCC 121, 24 h
Staphylococcus aureus [4] = assay: Bactericidal activity against Staphylococcus aureus MLS16 MTCC 2940 assessed as increase in intracellular ROS accumulation in at 0.5 to 2 ug/mL after 24 hrs by DCFHDA staining based fluorometric assay; type: functional, organism-based
Method in brief: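 Intracellular ROS measured in cells of mature biofilms using the general ROS fluorescent probe 2′,7′-dichlorofluorescein-diacetate (DCFH-DA), read as increase in fluorescence. Sessile cells and the supernatant were measured separately.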

Pseudomonas aeruginosa = assay: Antimicrobial activity against Pseudomonas aeruginosa MTCC 2453 assessed as growth inhibition after 24 hrs by agar well diffusion method; type: functional; details: MTCC 2453, 24 h
Micrococcus luteus [5] = assay: Bactericidal activity against Micrococcus luteus MTCC 2470 after 24 hrs by serial dilution method; type: functional; details: MTCC 2470, 24 h
Staphylococcus aureus [6] = assay: Antimicrobial activity against Staphylococcus aureus MTCC 96 assessed as growth inhibition after 24 hrs by agar well diffusion method; type: functional; details: MTCC 96, 24 h
Raoultella planticola [7] = assay: Antimicrobial activity against Klebsiella planticola MTCC 530 assessed as growth inhibition after 24 hrs by agar well diffusion method; type: functional; details: MTCC 530, 24 h
Raoultella planticola [8] = assay: Bactericidal activity against Klebsiella planticola MTCC 530 after 24 hrs by serial dilution method; type: functional; details: MTCC 530, 24 h
Micrococcus luteus [9] = assay: Antimicrobial activity against Micrococcus luteus MTCC 2470 assessed as growth inhibition after 24 hrs by agar well diffusion method; type: functional; details: MTCC 2470, 24 h
Escherichia coli [10] = assay: Bactericidal activity against Escherichia coli MTCC 739 after 24 hrs by serial dilution method; type: functional; details: MTCC 739, 24 h
Bacillus subtilis [11] = assay: Bactericidal activity against Bacillus subtilis MTCC 121 after 24 hrs by serial dilution method; type: functional; details: MTCC 121, 24 h
Micrococcus luteus [12] = assay: Antibiofilm activity against Micrococcus luteus MTCC 2470 after 24 hrs by crystal violet staining based assay; type: functional, organism-based; details: MTCC 2470, 24 h; method in brief: as §1
Escherichia coli [13] = assay: Antimicrobial activity against Escherichia coli MTCC 739 assessed as growth inhibition after 24 hrs by agar well diffusion method; type: functional; details: MTCC 739, 24 h
Staphylococcus aureus [14] = assay: Bactericidal activity against Staphylococcus aureus MTCC 96 after 24 hrs by serial dilution method; type: functional; details: MTCC 96, 24 h
Staphylococcus aureus [15] = assay: Antimicrobial activity against Staphylococcus aureus MLS16 MTCC 2940 assessed as growth inhibition after 24 hrs by agar well diffusion method; type: functional; details: MLS16 MTCC 2940, 24 h
Staphylococcus aureus [16] = assay: Antibiofilm activity against Staphylococcus aureus MLS16 MTCC 2940 after 24 hrs by crystal violet staining based assay; type: functional, organism-based; details: MLS16 MTCC 2940, 24 h; method in brief: as §1
Candida parapsilosis [17] = assay: Antimicrobial activity against Candida parapsilosis MTCC 1744 assessed as growth inhibition after 24 hrs by agar well diffusion method; type: functional; details: Lodderomyces parapsilosis, MTCC 1744, 24 h
Candida albicans [18] = assay: Antimicrobial activity against Candida albicans MTCC 227 assessed as growth inhibition after 24 hrs by agar well diffusion method; type: functional; details: MTCC 227, 24 h
Candida albicans [19] = assay: Fungicidal activity against Candida albicans MTCC 1637 after 24 hrs by serial dilution method; type: functional; details: MTCC 1637, 24 h
Candida albicans [20] = assay: Antimicrobial activity against Candida albicans MTCC 3958 assessed as growth inhibition after 24 hrs by agar well diffusion method; type: functional; details: MTCC 3958, 24 h
[Candida] aaseri [21] = Fungicidal activity against Candida aaseri MTCC 1962 after 24 hrs by serial dilution method; type: functional; details: Yamadazyma aaseri, MTCC 1962, 24 h
Pichia sporocuriosa [22] = assay: Antimicrobial activity against Issatchenkia hanoiensis MTCC 4755 assessed as growth inhibition after 24 hrs by agar well diffusion method; type: functional; details: MTCC 4755, 24 h
Pichia sporocuriosa [23] = assay: Fungicidal activity against Issatchenkia hanoiensis MTCC 4755 after 24 hrs by serial dilution method; type: functional; details: MTCC 4755, 24 h
Candida albicans [24] = assay: Antimicrobial activity against Candida albicans MTCC 3018 assessed as growth inhibition after 24 hrs by agar well diffusion method; type: functional; details: MTCC 3018, 24 h
[Candida] aaseri [25] = Antimicrobial activity against Candida aaseri MTCC 1962 assessed as growth inhibition after 24 hrs by agar well diffusion method; type: functional; details: Yamadazyma aaseri, MTCC 1962, 24 h
Nakaseomyces glabratus [26] = assay: Fungicidal activity against Candida glabrata MTCC 3019 after 24 hrs by serial dilution method; type: functional; details: MTCC 3019, 24 h
Candida albicans [27] = assay: Antimicrobial activity against Candida albicans MTCC 3017 assessed as growth inhibition after 24 hrs by agar well diffusion method; type: functional; details: MTCC 3017, 24 h
Candida albicans [28] = assay: Antimicrobial activity against Candida albicans MTCC 7315 assessed as growth inhibition after 24 hrs by agar well diffusion method; type: functional; details: MTCC 7315, 24 h
Candida albicans [29] = assay: Fungicidal activity against Candida albicans MTCC 3018 after 24 hrs by serial dilution method; type: functional; details: MTCC 3018, 24 h
Candida albicans [30] = assay: Fungicidal activity against Candida albicans MTCC 3017 after 24 hrs by serial dilution method; type: functional; details: MTCC 3017, 24 h
Candida albicans [31] = assay: Antimicrobial activity against Candida albicans MTCC 183 assessed as growth inhibition after 24 hrs by agar well diffusion method; type: functional; details: MTCC 183, 24 h
Candida albicans [32] = assay: Fungicidal activity against Candida albicans MTCC 227 after 24 hrs by serial dilution method; type: functional; details: MTCC 227, 24 h
Candida albicans [33] = assay: Fungicidal activity against Candida albicans MTCC 183 after 24 hrs by serial dilution method; type: functional; details: MTCC 183, 24 h
Candida albicans [34] = assay: Antimicrobial activity against Candida albicans MTCC 4748 assessed as growth inhibition after 24 hrs by agar well diffusion method; type: functional; details: MTCC 4748, 24 h
Candida albicans [35] = assay: Fungicidal activity against Candida albicans MTCC 854 after 24 hrs by serial dilution method; type: functional; details: MTCC 854, 24 h
Candida albicans [36] = assay: Fungicidal activity against Candida albicans MTCC 3958 after 24 hrs by serial dilution method; type: functional; details: MTCC 3958, 24 h
Candida albicans [37] = assay: Fungicidal activity against Candida albicans MTCC 4748 after 24 hrs by serial dilution method; type: functional; details: MTCC 4748, 24 h
Staphylococcus aureus [38] = assay: Antibiofilm activity against Staphylococcus aureus MTCC 96 after 24 hrs by crystal violet staining based assay; type: functional, organism-based; details: MTCC 96, 24 h; method in brief: as §1
Pichia kudriavzevii [39] = assay: Antimicrobial activity against Candida krusei MTCC 3020 assessed as growth inhibition after 24 hrs by agar well diffusion method; type: functional; details: MTCC 3020, 24 h
Nakaseomyces glabratus [40] = assay: Antimicrobial activity against Candida glabrata MTCC 3019 assessed as growth inhibition after 24 hrs by agar well diffusion method; type: functional; details: MTCC 3019, 24 h
Candida albicans [41] = assay: Antimicrobial activity against Candida albicans MTCC 1637 assessed as growth inhibition after 24 hrs by agar well diffusion method; type: functional; details: MTCC 1637, 24 h
Pichia kudriavzevii [42] = assay: Fungicidal activity against Candida krusei MTCC 3020 after 24 hrs by serial dilution method; type: functional; details: MTCC 3020, 24 h
Candida parapsilosis [43] = assay: Fungicidal activity against Candida parapsilosis MTCC 1744 after 24 hrs by serial dilution method; type: functional; details: Lodderomyces parapsilosis, MTCC 1744, 24 h
Candida albicans [44] = assay: Fungicidal activity against Candida albicans MTCC 7315 after 24 hrs by serial dilution method; type: functional; details: MTCC 7315, 24 h
Candida albicans [45] = assay: Antimicrobial activity against Candida albicans MTCC 854 assessed as growth inhibition after 24 hrs by agar well diffusion method; type: functional; details: MTCC 854, 24 h

## O=C(O)c1cn(C2CC2)c2cc(N3CCNCC3)c(F)cc2c1=O [CIPROFLOXACIN]
Bacillus subtilis [1]
  IC50: 0.5 µg/mL (≈ 1.51 µM)
Staphylococcus aureus [2]
  MBC: 0.9 µg/mL (≈ 2.72 µM)
Bacillus subtilis [3]
  MIC: 0.9 µg/mL (≈ 2.72 µM)
Staphylococcus aureus [4]
  Activity: Active
Pseudomonas aeruginosa
  MIC: 0.9 µg/mL (≈ 2.72 µM)
Micrococcus luteus [5]
  MBC: 1.9 µg/mL (≈ 5.73 µM)
Staphylococcus aureus [6]
  MIC: 0.9 µg/mL (≈ 2.72 µM)
Raoultella planticola [7]
  MIC: 0.9 µg/mL (≈ 2.72 µM)
Raoultella planticola [8]
  MBC: 1.9 µg/mL (≈ 5.73 µM)
Micrococcus luteus [9]
  MIC: 0.9 µg/mL (≈ 2.72 µM)
Escherichia coli [10]
  MBC: 1.9 µg/mL (≈ 5.73 µM)
Bacillus subtilis [11]
  MBC: 0.9 µg/mL (≈ 2.72 µM)
Micrococcus luteus [12]
  IC50: 0.6 µg/mL (≈ 1.81 µM)
Escherichia coli [13]
  MIC: 0.9 µg/mL (≈ 2.72 µM)
Staphylococcus aureus [14]
  MBC: 1.9 µg/mL (≈ 5.73 µM)
Staphylococcus aureus [15]
  MIC: 0.9 µg/mL (≈ 2.72 µM)
Staphylococcus aureus [16]
  IC50: 0.4 µg/mL (≈ 1.21 µM)

## CCCCCCCCCCCC[N+](C)(C)CCCCCCCCCCC(=O)OC.[Cl-]
Candida parapsilosis [17]
  MIC: 62.5 µg/mL
Candida albicans [18]
  MIC: 31.2 µg/mL
Candida albicans [19]
  MFC: 62.5 µg/mL
Candida albicans [20]
  MIC: 62.5 µg/mL
[Candida] aaseri [21]
  MFC: 62.5 µg/mL
Pichia sporocuriosa [22]
  MIC: 31.2 µg/mL
Pichia sporocuriosa [23]
  MFC: 62.5 µg/mL
Candida albicans [24]
  MIC: 62.5 µg/mL
Bacillus subtilis [1]
  IC50: 8.5 µg/mL
[Candida] aaseri [25]
  MIC: 31.2 µg/mL
Staphylococcus aureus [2]
  MBC: 31.2 µg/mL
Nakaseomyces glabratus [26]
  MFC: 31.2 µg/mL
Candida albicans [27]
  MIC: 31.2 µg/mL
Candida albicans [28]
  MIC: 31.2 µg/mL
Candida albicans [29]
  MFC: 62.5 µg/mL
Candida albicans [30]
  MFC: 62.5 µg/mL
Bacillus subtilis [3]
  MIC: 15.6 µg/mL
Candida albicans [31]
  MIC: 31.2 µg/mL
Candida albicans [32]
  MFC: 31.2 µg/mL
Candida albicans [33]
  MFC: 31.2 µg/mL
Candida albicans [34]
  MIC: 15.6 µg/mL
Candida albicans [35]
  MFC: 62.5 µg/mL
Pseudomonas aeruginosa
  MIC: > 125 µg/mL
Micrococcus luteus [5]
  MBC: 31.2 µg/mL
Candida albicans [36]
  MFC: 31.2 µg/mL
Staphylococcus aureus [6]
  MIC: 15.6 µg/mL
Raoultella planticola [7]
  MIC: 7.8 µg/mL
Raoultella planticola [8]
  MBC: 15.6 µg/mL
Micrococcus luteus [9]
  MIC: 7.8 µg/mL
Escherichia coli [10]
  MBC: 31.2 µg/mL
Candida albicans [37]
  MFC: 31.2 µg/mL
Bacillus subtilis [11]
  MBC: 31.2 µg/mL
Staphylococcus aureus [38]
  IC50: 9.1 µg/mL
Micrococcus luteus [12]
  IC50: 8.8 µg/mL
Pichia kudriavzevii [39]
  MIC: 62.5 µg/mL
Nakaseomyces glabratus [40]
  MIC: 31.2 µg/mL
Candida albicans [41]
  MIC: 62.5 µg/mL
Escherichia coli [13]
  MIC: 15.6 µg/mL
Staphylococcus aureus [14]
  MBC: 31.2 µg/mL
Pichia kudriavzevii [42]
  MFC: 62.5 µg/mL
Staphylococcus aureus [15]
  MIC: 7.8 µg/mL
Staphylococcus aureus [16]
  IC50: 22.2 µg/mL
Candida parapsilosis [43]
  MFC: 62.5 µg/mL
Candida albicans [44]
  MFC: 31.2 µg/mL
Candida albicans [45]
  MIC: 31.2 µg/mL

— ChEMBL document CHEMBL3784971, “Synthesis, characterization, antimicrobial and biofilm inhibitory studies of new esterquats” (Bioorg Med Chem Lett, 2016)
